ChEMBL document CHEMBL4715780, “Biological evaluation of tetracationic compounds based on two 1,4-diazabicyclo[2.2.2]octane moieties connected by different linkers” (Bioorg Med Chem, 2016)

Experiments:
Staphylococcus aureus = experiment: Bactericidal activity against […] Staphylococcus aureus ATCC 25923 assessed as reduction in colony forming unit at 2.5 ug/ml measured at 2 hrs by time kill assay relative to control; format: functional; set-up: scale not given: the % may be the effect or the level left; settings: dose 2.5 µg/ml
Outline: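 S. aureus overnight culture was adjusted in MHB to ~8 × 10⁵ CFU/mL. Compound was added and the mixture incubated at 37 °C with shaking (580 rpm) for 22 h. Aliquots were plated for colony counts at 2, 4, 6, 8 and 22 h, with a quantification limit of 100 CFU/mL. Runs were done in triplicate.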

[1] = Selectivity index, ratio of CC50 for HEK293T cells assessed as reduction in cell viability measured after 24 hrs by MTT assay to MIC for Candida albicans CEMTC 34 assessed as bacterial growth inhibition by CLSI protocol based serial microdilution method; format: toxicity; settings: human, read-out: Selectivity Index
Outline: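 SI = CC₅₀ (HEK293T) / MIC. HEK293T cells were seeded at 20,000/well overnight, then exposed to 10–250 µg/mL in IMDM with 10% FBS for 24 h. MTT was added for 4 h, solubilised with SDS-HCl, and read at 570 nm; duplicates, ≥2 independent runs. MIC came from two-fold dilutions in Sabouraud dextrose broth at ~5 × 10⁵ CFU/mL, 37 °C with shaking, read at 595 nm, in duplicate.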

Question: Which results are given for `CCCCCCCCCCCC[N+]12CC[N+](Cc3ccccc3C[N+]34CC[N+](CCCCCCCCCCCC)(CC3)CC4)(CC1)CC2`?
Answer: Activity (Staphylococcus aureus): >=99%; selectivity ratio at 24 h [1]: 1
